Measurements published in ChEMBL document CHEMBL4513216, “Probing the Open Global Health Chemical Diversity Library for Multistage-Active Starting Points for Next-Generation Antimalarials” (ACS Infect Dis, 2020).

Test: Toxicity liver stage against HepG2, at 10uM
Format: cell-based
Design: test concentration 10 uM, cell line HepG2-A16-CD81EGFP
Details: human, HepG2-A16-CD81EGFP cells; read-out: INHIBITION
Outline: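 Uninfected HepG2-A16-CD81EGFP cells, 3 × 10^3 per well, 1536-well, plated on prespotted compound at 10 μM final, parasite-free screening media added to match infected plates; puromycin 10 μM positive, DMSO 0.5% negative; run in parallel with 48 h PbLuc assay at 37 °C, 5% CO2; viability by CellTiter-Glo luminescence, normalized to controls.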

Row | SMILES | cytotoxicity at 10 µM [%]
1 | O=C(NC1CCN(c2ncccn2)CC1)c1cc2c([nH]c1=O)CCC2 | 1.28
2 | Cc1cc(C)cc(OCC(=O)N2CCCC2)c1 | 5.04
3 | O=C(c1cc(C2CCCCC2)no1)N1C[C@H]2CC(O)C[C@H]2C1 (some centres undefined) | -3.89
4 | CCOCC1CN(S(=O)(=O)CC)Cc2cnn(CC3CC3)c21 (centres undefined) | 9.55
5 | Cc1ccc(CC(=O)N2CCCC2Cn2nc(C)cc2C)cn1 (centres undefined) | -9.24
6 | CN(Cc1ccc2c(c1)OCO2)C(=O)c1ccc(=O)n(C)c1 | -9.17
7 | CC(C)c1nc(CNC2CCCN(c3cccnn3)C2)no1 (centres undefined) | 7.68
8 | c1cnn(CCNCc2csc(-c3ccc4c(c3)OCO4)n2)c1 | 4.12
9 | COc1cc(OC)cc(-c2cc(CN)nc3ccnn23)c1 | -0.945
10 | CC(=O)Nc1nc(CN2CCOC(Cn3nc(C)cc3C)C2)cs1 (centres undefined) | 4.23
11 | COc1cc(F)ccc1-c1cc(N)ccn1 | -9.5
12 | CCn1c(C2CCCN(C(=O)c3ccc[nH]3)C2)nn(CCN(C)C)c1=O (centres undefined) | 2.67
13 | Cc1ccc(CCNC(=O)NC2CCN(CC(F)(F)F)C2=O)cn1 (centres undefined) | 4.75
14 | CC(=O)Nc1cccc(C(=O)N(C)C(C)Cc2cc(C)ccn2)c1 (centres undefined) | 11
15 | O=S(=O)(c1cccnc1)N1C[C@H]2CC[C@@H](C1)N(Cc1ccccc1)C2 | -5.79
16 | NC(=O)C1CCN(C(=O)c2cc(Br)ccc2-n2cnnn2)CC1 | 13.1
17 | CN(c1ncc(C(=O)NCc2ccccc2)c(N)n1)C1CCCCC1 | -4.31
18 | Cc1cc(C)nc(NCCCC(=O)NCCn2ccc3ccccc32)n1 | -0.1
19 | Cc1cnn(CC2CCCN2Cc2noc(CC(C)C)n2)c1 (centres undefined) | -5.04
20 | O=C(Nc1ccccc1)c1cc2n(n1)CCCN(C(=O)c1ccc[nH]1)C2 | 3.99
21 | Cc1ccc(Oc2ncccc2CNC2Cc3ccccc3C2)cn1 | -2.19
22 | N#Cc1ccc(CN2C[C@@H]3OCC(=O)N[C@@H]3C2)cc1 | -3.01

Row | SMILES | cytotoxicity at 10 µM [%]
23 | COc1ccc2c(c1)CN(CC1CC1)C(=O)CCN2CC(C)(C)O | -13.9
24 | CCS(=O)(=O)N1Cc2ccccc2CC1C(=O)OCc1cc(C)no1 (centres undefined) | -13
25 | NC(=O)C1CCN(C(=O)NCc2cccnc2OC2CCCC2)C1 (centres undefined) | -7.12
26 | CC(C)CN1C(=O)C2(CCN(Cc3cccs3)C2)c2ccccc21 (centres undefined) | 10.1
27 | COC(=O)N1CCCCC1C(=O)N1CCCN(c2ccnc(C)c2)CC1 (centres undefined) | -3.76
28 | Cc1noc(C)c1CN1CC[C@H]2OCC[C@@]2(C(=O)NC2CCCC2)C1 | -75.7
29 | CC(C)NC(=O)N1CCC2(CCC(=O)N2CCN2CCCC2)CC1 | 3.7
30 | CC(c1ccc(C(=O)NCCc2nc(N)cc(O)n2)o1)N1CCCCC1 (centres undefined) | -8.9
31 | CC(NCc1cccc(NC(=O)C2CCCCC2)c1)c1cnn(C)c1 (centres undefined) | -0.26
32 | c1ccc2c(c1)CCN2c1nc(N2CCOCC2)c2nn[nH]c2n1 | -3.29
33 | CC(=O)N1CCCN(C(=O)NCc2cccnc2OC(C)C)CC1 | -5.5
34 | CCn1cnnc1C1CCN(C(=O)c2cc(F)ccc2OC)CC1 | -3.35
35 | Cc1cc(C2CCCN2C(=O)Nc2cn[nH]c2)on1 (centres undefined) | 1.24
36 | CN(c1ccc(CNc2c(Cl)cccc2C#N)cc1)S(C)(=O)=O | -66.9
37 | CN(C)c1ncccc1CNC(=O)CCNc1ncccn1 | -2.22
38 | CCc1c(C)sc2c1c(N)nc(=O)n2CCN1CCCCC1 | 9.49
39 | CCc1nnc2n1CCN(C(=O)C1CCC(n3cccc3)CC1)C2 (centres undefined) | -1.5
40 | COc1cccc(-n2nnc(C(=O)N3CCC(C(N)=O)CC3)c2C)c1 | -6.66
41 | CN(C)CCN(C)c1ccc(-c2nc(COc3ccccc3)no2)cn1 | 4.35
42 | COC(=O)c1cc(C2CC2)nc2c(C#N)cnn12 | 14
43 | O=C(NCC1CCOCC1)c1cc(-c2ccncc2)c2cnccc2n1 | -0.762
44 | COc1ccc2c(c1)OCC(CNC(=O)c1ccc(=O)n(C)c1)C2 (centres undefined) | -11.2

Row | SMILES | cytotoxicity at 10 µM [%]
45 | Cc1nc(N(C)C2CCCCC2)ncc1C(C)NC(=O)c1cccnc1 (centres undefined) | -105
46 | CCc1nc(CN2CCCC2C(=O)NC)cs1 (centres undefined) | -3.09
47 | CCc1nnc(CN2CCC3(CC2)Nc2ccccc2NC3=O)o1 | -6.96
48 | Cc1nc2cc(C(=O)N3C[C@@H](C(=O)O)[C@H](c4ccncc4)C3)ccc2[nH]1 | 0.682
49 | CN(C)CC1CN(CCOc2cccc(C#N)c2)CCO1 (centres undefined) | -9.63
50 | COc1cc(-c2cnnc(NCCSC)n2)cc(OC)c1OC | 3.98
51 | CC(C)N1CCOC(CC(=O)N2CCCN(c3ccc(F)cc3)CC2)C1 (centres undefined) | -4.66
52 | COc1ccc2c(c1)NC(C1CCN(C(=O)C(C)C)CC1)NS2(=O)=O (centres undefined) | -4.66
53 | Cn1ncc2c1C(COCC1CC1)CN(Cc1ccoc1)C2 (centres undefined) | -1.21
54 | CC(C)(C)c1noc(CN2CCN(C(=O)c3cccs3)CC2)n1 | -5.82
55 | NC(=O)COc1ccc(CN2CCC(O)(CN3CCCCC3)C2)cc1Cl (centres undefined) | -1.73
56 | CC(C)Cc1cc(C(=O)NCCc2ccc(S(C)(=O)=O)cc2)[nH]n1 | -8.93
57 | Cc1cnn(CCNCc2csc(-c3ccc(C)o3)n2)c1 | -1.64
58 | c1cncc(-c2noc(CN3CCn4c(nnc4C4CC4)C3)n2)c1 | -8.69
59 | Cc1nc(C)n(CC2CCCN2Cc2nc(-c3ccco3)no2)n1 (centres undefined) | -4.39
60 | O=C(O)c1c(-c2cncnc2)ncc2c1CCN(Cc1ccco1)C2 | -2.69
61 | COc1cccc2c(=O)n(C3CCNCC3)cnc12 | -53.4
62 | CN(C)c1cc(C2CCCN(C(=O)c3noc4c3CCCC4)C2)ccn1 (centres undefined) | -12.3
63 | Cc1cc(N2CCC3(CC2)C(C(=O)O)CC(=O)N3C)nc2ccccc12 (centres undefined) | -1.6
64 | COC(=O)CCC(=O)N1CCC2(CN(Cc3cccc(Cl)c3)C2)C1 | -62.4
65 | Cc1nc(CN(C)C(=O)c2ccc(Cn3cnnn3)cc2)cs1 | -15.4
66 | CCc1nc(C2CCCN2Cc2nc(C3CC3)no2)no1 (centres undefined) | -21.4

Row | SMILES | cytotoxicity at 10 µM [%]
67 | CC(C(=O)N(C)Cc1ccc(Br)o1)n1cncn1 (centres undefined) | 5.87
68 | Cc1cccc(C(=O)N2CCCC(c3nccn3Cc3cscn3)C2)n1 (centres undefined) | -1.28
69 | CCOc1ccnc(N2CCN(C(=O)c3c(CC)noc3C)CC2)n1 | -5.43
70 | CSCC[C@@H]1CN2CCC[C@H]2CN1Cc1coc2ccc(Cl)cc2c1=O | 0.11
71 | CC1(C)[C@@H]2CC=C(CN3CCCn4nc(CCC(=O)O)cc4C3)[C@H]1C2 | -40.2
72 | Cc1[nH]c(=O)c(C#N)cc1C(=O)N1C[C@@H](CN2CCCC2)C[C@H](CO)C1 | -8.08
73 | Cc1occc1C(=O)N1CCC2(CCC(=O)N(CC(N)=O)C2)CC1 | -9.32
74 | CNS(=O)(=O)c1ccc(C(=O)N2CCCC2Cc2ccccc2)o1 (centres undefined) | -8.53
75 | COc1ccccc1C(=O)NS(=O)(=O)c1cccc(C#N)c1 | -6.52
76 | CC(C)CC(NC(=O)CSc1ccc(F)c(Cl)c1)C(=O)O (centres undefined) | -46
77 | COc1nc2ccccc2cc1C1CC(=O)Nc2n[nH]c(C3CCC3)c21 (centres undefined) | -13.5
78 | Cc1nc(C)n(CC2CCCN(c3ncnc4[nH]ccc34)C2)n1 (centres undefined) | 12.8
79 | O=C(O)C1CCN(c2nc3c(-c4ccccc4F)csc3c(=O)[nH]2)CC1 | -10
80 | CCOc1cc(C(=O)N2CCCC(c3nc(C)c(C)s3)C2)ccn1 (centres undefined) | -3.92
81 | N#Cc1ccc(C(=O)N2CC[C@H]3[C@@H]2CCC(=O)N3c2ccccc2)cc1 | 3.99
82 | CNC(=O)c1ccc(OC)c(NCc2ncc(-c3cccs3)o2)c1 | 14
83 | Cc1nc(C)c(C(=O)N2CCc3nnc(C4CCCN4C)n3CC2)s1 (centres undefined) | -4.34
84 | Cc1noc(Cl)c1CC(=O)N1CCCC(n2cccn2)C1 (centres undefined) | -6.14
85 | CN1CCN(C2CCN(Cc3noc(C4CC4)n3)CC2)C1=O | 8.54
86 | c1cnn(CC2CN(c3ncnc4ccsc34)CCO2)c1 (centres undefined) | 38.7
87 | COc1cccc(Cc2nnc(SCCS(C)(=O)=O)o2)c1 | 2.72
88 | Cn1cc(CN2C[C@@H](NC(=O)c3cscn3)[C@H]3OCCC[C@H]32)cn1 | -11.7

Row | SMILES | cytotoxicity at 10 µM [%]
89 | Cc1nc2sccn2c1CNC1(c2ccccc2F)CCCC1 | 11.3
90 | CC/N=c1\nc(NCC)nc2n1C(O)(Nc1cc(Cl)ccc1Cl)CS2 (centres undefined) | 51.8
91 | COc1ccc(CCN2CC(NCc3ncc[nH]3)CC2=O)cc1 (centres undefined) | 0.749
92 | CCN(CC)CC1CN(Cc2c(C)noc2C)Cc2nccn2C1 (centres undefined) | 2.37
93 | Cc1c(Br)cccc1C(=O)NCC1CCNCC1 | -16
94 | O=C(NCC1CC[C@@H]2[C@@H]1OCCN2Cc1cccs1)c1ccco1 (some centres undefined) | 3.23
95 | CC(C)c1ncc(CN2CCOC(C(=O)Nc3ccccc3)C2)cn1 (centres undefined) | -25.3
96 | CC(CO)CN(Cc1ccccc1)C(=O)c1csc(CN(C)C)n1 (centres undefined) | -8.69
97 | CN(C)C1(CNC(=O)Cc2ccc(F)cc2)CCOCC1 | 6.03
98 | CC(=O)N1CCC1c1cc(NC2CCOCC2)nc(C)n1 (centres undefined) | 1.79
99 | CC(C)=CCCN1CCN(C)C2(CCC(=O)N(C)CC2)C1 (centres undefined) | -54
100 | CC(C)C1CN(C(=O)c2ccc(Cl)cn2)CCCN1CC1CC1 (centres undefined) | 5.15
101 | CC(C)CNC(=O)c1ccc(NC(=O)NC(C)C)cc1Cl | 5.92
102 | CS(=O)(=O)c1ccc(CNC(=O)N2CCC(CO)CC2)cc1 | -11.6
103 | O=C(NCCc1ccn(-c2ccc(F)cc2)n1)C1CCCOC1 (centres undefined) | 6.65
104 | O=C(c1ncn2c(C3CCN(CC4CC4)CC3)ccnc12)N1CCCC1 | -3
105 | Cc1noc([C@H]2CC[C@@H]3[C@@H](CCN3S(C)(=O)=O)O2)n1 | -19.3
106 | Cc1nc2c(c(NCC(c3cccnc3)N3CCOCC3)n1)CCNC2 (centres undefined) | -11.1
107 | Cc1cnc(N2CCC3(CC2)CC3C(=O)NCC2CC2)nc1 (centres undefined) | 6.34
108 | Cc1cc(NC(=O)CN2CCCC2c2noc(C3CC3)n2)n(C)n1 (centres undefined) | -1.16
109 | COc1ccccc1C1(CNc2cc(C(=O)N(C)C)ccn2)CC1 | -1.6
